Test results taken from ChEMBL document CHEMBL1136990, “Design of HIV-1 protease inhibitors with pyrrolidinones and oxazolidinones as novel P1'-ligands to enhance backbone-binding interactions with protease: synthesis, biological evaluation, and protein-ligand X-ray studies” (J Med Chem, 2009).

Legend:
[1] = system: Human immunodeficiency virus 1; test: Ratio of EC50 for multidrug-resistant HIV1 isolate MM to EC50 for wild type HIV1 isolate ERS104pre; assay type: functional
Procedure, shortened: (§1)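 Fold change is the EC50 against each multidrug-resistant isolate divided by the EC50 against HIV-1ERS104pre. EC50s came from PHA-stimulated PBMC with a p24 Gag production end point, run in duplicate or triplicate across three independent experiments.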

[2] = system: Human immunodeficiency virus 1; test: Ratio of EC50 for multidrug-resistant HIV1 isolate G to EC50 for wild type HIV1 isolate ERS104pre; assay type: functional; procedure, shortened: as §1
[3] = system: Human immunodeficiency virus 1; test: Ratio of EC50 for multidrug-resistant HIV1 isolate C to EC50 for wild type HIV1 isolate ERS104pre; assay type: functional; procedure, shortened: as §1
[4] = system: Human immunodeficiency virus 1; test: Antiviral activity against wild type HIV1 isolate ERS104pre infected in PHA-stimulated PBMC assessed as inhibition of p24 […] protein; assay type: functional, organism-based; settings: Human immunodeficiency virus 1, isolate ERS104pre
Procedure, shortened: (§2)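 Clinical HIV-1 isolates were tested in PHA-stimulated peripheral blood mononuclear cells as targets, with inhibition of p24 Gag protein production as the end point. Each value was determined in duplicate or triplicate and derived from three independent experiments.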

[5] = system: Human immunodeficiency virus 1; test: Antiviral activity against multidrug-resistant HIV1 isolate MM infected in PHA-stimulated PBMC assessed as inhibition of p24 […] protein; assay type: functional, organism-based; settings: Human immunodeficiency virus 1, isolate MM; procedure, shortened: as §2
[6] = system: Human immunodeficiency virus 1; test: Antiviral activity against multidrug-resistant HIV1 isolate TM infected in PHA-stimulated PBMC assessed as inhibition of p24 […] protein; assay type: functional, organism-based; settings: Human immunodeficiency virus 1, isolate TM; procedure, shortened: as §2
[7] = system: Human immunodeficiency virus 1; test: Antiviral activity against multidrug-resistant HIV1 isolate G infected in PHA-stimulated PBMC assessed as inhibition of p24 […] protein; assay type: functional, organism-based; settings: Human immunodeficiency virus 1, isolate G; procedure, shortened: as §2
[8] = system: Human immunodeficiency virus 1; test: Antiviral activity against multidrug-resistant HIV1 isolate C infected in PHA-stimulated PBMC assessed as inhibition of p24 […] protein; assay type: functional, organism-based; settings: Human immunodeficiency virus 1, isolate C; procedure, shortened: as §2
[9] = system: Human immunodeficiency virus 1; test: Ratio of EC50 for multidrug-resistant HIV1 isolate TM to EC50 for wild type HIV1 isolate ERS104pre; assay type: functional; procedure, shortened: as §1
[10] = Inhibition of HIV protease by fluorescence energy transfer assay; set-up: species or system Human immunodeficiency virus
[11] = system: Human immunodeficiency virus 1; test: Antiviral activity against HIV1 LAI in human MT2 cells by MTT assay; assay type: functional, organism-based; settings: Human immunodeficiency virus 1, LAI
[12] = system: Human immunodeficiency virus 1; test: Antiviral activity against nelfinavir-resistant HIV1 NL4-3; assay type: functional, organism-based; settings: Human immunodeficiency virus 1, NL4-3
[13] = system: Human immunodeficiency virus 1; test: Antiviral activity against saquinavir-resistant HIV1 NL4-3; assay type: functional, organism-based; settings: Human immunodeficiency virus 1, NL4-3
[14] = system: Human immunodeficiency virus 1; test: Antiviral activity against atazanavir-resistant HIV1 NL4-3; assay type: functional, organism-based; settings: Human immunodeficiency virus 1, NL4-3
[15] = system: Human immunodeficiency virus 1; test: Antiviral activity against indinavir-resistant HIV1 NL4-3; assay type: functional, organism-based; settings: Human immunodeficiency virus 1, NL4-3
[16] = system: Human immunodeficiency virus 1; test: Antiviral activity against ritonavir-resistant HIV1 NL4-3; assay type: functional, organism-based; settings: Human immunodeficiency virus 1, NL4-3
[17] = system: Human immunodeficiency virus 1; test: Antiviral activity against lopinavir-resistant HIV1 NL4-3; assay type: functional, organism-based; settings: Human immunodeficiency virus 1, NL4-3
[18] = system: Human immunodeficiency virus 1; test: Antiviral activity against amprenavir-resistant HIV1 NL4-3; assay type: functional, organism-based; settings: Human immunodeficiency virus 1, NL4-3

Q: Which “Ratio EC50” value [1] does the source give for `CC(C)CN(C[C@@H](O)[C@H](Cc1ccccc1)NC(=O)O[C@H]1CCOC1)S(=O)(=O)c1ccc(N)cc1` here?
A: Its value is 13.

Q: What about the “Ratio EC50” value [2] of the same molecule?
A: The value was 13.

Q: What about the “Ratio EC50” value [3] of the same molecule?
A: The value was 14.

Q: What about the EC50 [4] of the same molecule?
A: The EC50 was 25 nM.

Q: What about the EC50 [5] of the same molecule?
A: Its EC50 is 320 nM.

Q: And the EC50 [6]?
A: Its EC50 is 250 nM.

Q: What about the EC50 [7] of the same molecule?
A: The EC50 was 330 nM.

Q: And the EC50 [8]?
A: Its EC50 is 350 nM.

Q: What about the “Ratio EC50” value [9] of the same molecule?
A: Its value is 10.

Q: For `Nc1ccc(S(=O)(=O)N(C[C@@H]2CCC(=O)N2)C[C@@H](O)[C@H](Cc2ccccc2)NC(=O)O[C@H]2CO[C@H]3OCC[C@H]32)cc1`, which Ki [10] is on record?
A: Its Ki is 0.28 nM.

Q: For `Nc1ccc(S(=O)(=O)N(C[C@@H]2COC(=O)N2)C[C@@H](O)[C@H](Cc2ccccc2)NC(=O)O[C@H]2CO[C@H]3OCC[C@H]32)cc1`, which Ki [10] is on record?
A: Its Ki is 0.31 nM.

Q: Which Ki [10] does the source give for `Nc1ccc(S(=O)(=O)N(C[C@H]2CCC(=O)N2)C[C@@H](O)[C@H](Cc2ccccc2)NC(=O)O[C@@H]2C[C@@H]3CCO[C@@H]3C2)cc1` here?
A: Its Ki is 0.31 nM.

Q: And the IC50 [11]?
A: Its IC50 is 600 nM.

Q: Which results are given for `COc1ccc(S(=O)(=O)N(C[C@H]2COC(=O)N2)C[C@@H](O)[C@H](Cc2ccccc2)NC(=O)O[C@H]2CO[C@H]3OCC[C@H]32)cc1`?
A: Ki [10]: 0.035 nM; IC50 [11]: 310 nM

Q: Which results are given for `Nc1ccc(S(=O)(=O)N(C[C@H]2CCC(=O)N2)C[C@@H](O)[C@H](Cc2ccccc2)NC(=O)O[C@H]2CO[C@H]3OCC[C@H]32)cc1`?
A: Ki [10]: 0.85 nM; IC50 [11]: > 1000 nM

Q: What does the source list for `COc1ccc(S(=O)(=O)N(C[C@H]2CCC(=O)N2)C[C@@H](O)[C@H](Cc2ccccc2)NC(=O)O[C@@H]2C[C@@H]3CCO[C@@H]3C2)cc1`?
A: Ratio EC50 [1]: 2; EC50 [12]: 36 nM; Ratio EC50 [2]: 1; EC50 [13]: 36 nM; Ratio EC50 [3]: 1; EC50 [14]: 36 nM; EC50 [4]: 28 nM; EC50 [5]: 42 nM; EC50 [6]: 29 nM; EC50 [15]: 36 nM; EC50 [16]: 36 nM; EC50 [7]: 27 nM; EC50 [8]: 23 nM; IC50 [11]: 26 nM; EC50 [17]: 36 nM; Ratio EC50 [9]: 1; EC50 [18]: 36 nM

Q: With `COc1ccc(S(=O)(=O)N(C[C@@H]2CCC(=O)N2)C[C@@H](O)[C@H](Cc2ccccc2)NC(=O)O[C@@H]2C[C@@H]3CCO[C@@H]3C2)cc1` as the molecule, how does the Ki [10] read?
A: Its Ki is 0.31 nM.

Q: And the IC50 [11]?
A: Its IC50 is 230 nM.

Q: What does the source list for `COc1ccc(S(=O)(=O)N(C[C@@H]2CCC(=O)N2)C[C@@H](O)[C@H](Cc2ccccc2)NC(=O)O[C@H]2CO[C@H]3OCC[C@H]32)cc1`?
A: Ki [10]: 0.85 nM; IC50 [11]: 480 nM

Q: Which Ki [10] does the source give for `COc1ccc(S(=O)(=O)N(C[C@H]2CCC(=O)N2)C[C@@H](O)[C@H](Cc2ccccc2)NC(=O)O[C@H]2CO[C@H]3OCC[C@H]32)cc1` here?
A: The Ki was 0.12 nM.

Q: What about the IC50 [11] of the same molecule?
A: Its IC50 is 250 nM.

Q: Which Ki [10] does the source give for `Nc1ccc(S(=O)(=O)N(C[C@H]2COC(=O)N2)C[C@@H](O)[C@H](Cc2ccccc2)NC(=O)O[C@H]2CO[C@H]3OCC[C@H]32)cc1` here?
A: The Ki was 0.24 nM.

Q: And the IC50 [11]?
A: The IC50 was greater than 1000 nM.

Q: Which Ki [10] does the source give for `Nc1ccc(S(=O)(=O)N(C[C@@H]2CCC(=O)N2)C[C@@H](O)[C@H](Cc2ccccc2)NC(=O)O[C@@H]2C[C@@H]3CCO[C@@H]3C2)cc1` here?
A: Its Ki is 1.27 nM.

Q: What about the IC50 [11] of the same molecule?
A: Its IC50 is greater than 1000 nM.

Q: Which results are given for `COc1ccc(S(=O)(=O)N(C[C@@H]2COC(=O)N2)C[C@@H](O)[C@H](Cc2ccccc2)NC(=O)O[C@H]2CO[C@H]3OCC[C@H]32)cc1`?
A: Ki [10]: 0.28 nM; IC50 [11]: 480 nM

Q: Which “Ratio EC50” value [1] does the source give for `CC(C)(C)NC(=O)[C@@H]1CN(Cc2cccnc2)CCN1C[C@@H](O)C[C@@H](Cc1ccccc1)C(=O)N[C@H]1c2ccccc2C[C@H]1O.O` here?
A: The value was greater than 36.

Q: What about the “Ratio EC50” value [2] of the same molecule?
A: Its value is 10.

Q: What about the “Ratio EC50” value [3] of the same molecule?
A: The value was greater than 36.

Q: What about the EC50 [4] of the same molecule?
A: Its EC50 is 28 nM.

Q: And the EC50 [5]?
A: The EC50 was greater than 1000 nM.

Q: And the EC50 [6]?
A: Its EC50 is greater than 1000 nM.

Q: What about the EC50 [7] of the same molecule?
A: Its EC50 is 290 nM.

Q: What about the EC50 [8] of the same molecule?
A: The EC50 was greater than 1000 nM.

Q: And the “Ratio EC50” value [9]?
A: The value was greater than 36.
